Bim-Mcl-1: inhibitors of Bim-Mcl-1 interaction, human; Q07820; Bead-based flow cytometry, Bim peptide-Mcl-1 binding; inhibition, % at 10 µM; 190,000 compounds, 0.1% hits; AID 1009; in the data active means inhibition above about 40%
Target sequence (Q07820 whole entry, looked up): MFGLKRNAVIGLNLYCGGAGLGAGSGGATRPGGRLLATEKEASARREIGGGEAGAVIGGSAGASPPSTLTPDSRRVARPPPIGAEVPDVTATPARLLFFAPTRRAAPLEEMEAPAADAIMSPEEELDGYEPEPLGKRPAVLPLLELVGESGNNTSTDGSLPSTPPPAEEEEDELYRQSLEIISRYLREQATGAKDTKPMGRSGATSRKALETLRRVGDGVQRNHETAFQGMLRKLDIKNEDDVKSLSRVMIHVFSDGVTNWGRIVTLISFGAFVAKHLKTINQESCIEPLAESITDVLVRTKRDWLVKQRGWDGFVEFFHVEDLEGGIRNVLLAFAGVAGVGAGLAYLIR
Mcl1 Bid PPI: disrupts binding of human Mcl-1 to Bid peptide | Q07820 | TR-FRET Mcl-1/Bid-Dy647 peptide binding, 1536-well | inhibition, % at 21.7 µM | 220,000 compounds, 0.97% hits | AID 1021;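 active means compounds that cut the binding signal by more than half at the single screening dose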;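 further: His-tagged Mcl-1 with europium anti-His antibody binding Bid BH3 peptide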
Mcl1 Noxa PPI: Mcl-1/Noxa interaction inhibition. 220,000 compounds, 1.5% hits. inhibition, % at 21.7 µM. AID 1022. Q07820. TR-FRET Mcl-1/Noxa peptide binding, 2 h;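 active means compounds that cut the protein-peptide binding signal by more than 50% relative to plate controls in a single-dose test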;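 further: His-tagged Mcl-1 with rhodamine Noxa BH3 peptide and terbium anti-His antibody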
RBBP9 inh: blocks human serine hydrolase RBBP9; O75884; recombinant RBBP9, FP-Rh probe fluorescence polarization; inhibition, % at 7.94 µM; 220,000 compounds, 0.2% hits; AID 1515;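 active means inhibition above the campaign mean of all tested compounds plus 3 SD, cut at about 14% in these data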
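Controls: DMSO-treated enzyme wells and wells lacking RBBP9 | Material: RBBP9 protein | Technique: Fluorescence polarization | Replication: Single well per compound, no replicates | Buffer or medium: Tris-NaCl-Pluronic buffer, pH 8.0 | Timing: 30 min compound preincubation, 45 min probe labeling, 25 °C | Read-out basis: Percent inhibition from mP, scaled between DMSO and no-protein wells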
MCL1-BIM inh: disrupts human MCL1 binding to BIM-BH3 peptide; Q07820; GST-MCL1 / FITC-Bim-BH3 fluorescence polarization; inhibition, % at 10.9 µM; 320,000 compounds, 0.68% hits; AID 2057;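 active means inhibition above the mean inhibition of all tested compounds plus 3 SD, set per campaign, cut at about 40% in these data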;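 further: higher means more loss of mP so more displacement of Bim peptide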
EBV gp42 inh: EBV gp42 inhibition; inhibition, % (tested at 21.74 µM); Fluorescence polarization binding assay, mP read-out; AID 1085; Q1HVG2; 220,000 compounds, 0.42% hits; in the data active means inhibition above about 50%
Target sequence (Q1HVG2 whole entry, looked up): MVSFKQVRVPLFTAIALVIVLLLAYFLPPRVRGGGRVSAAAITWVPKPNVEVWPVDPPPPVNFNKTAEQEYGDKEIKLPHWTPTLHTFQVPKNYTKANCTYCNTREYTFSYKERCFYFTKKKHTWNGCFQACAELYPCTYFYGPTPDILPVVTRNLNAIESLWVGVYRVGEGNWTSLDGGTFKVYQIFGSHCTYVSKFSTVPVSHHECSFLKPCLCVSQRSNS
Hits are given with their value; i = inactive; nt = not tested or not shown. Compounds with a hit are over-represented: about 2.2% of the library has one in this group of screens.

SMILES	Bim-Mcl-1	Mcl1 Bid PPI	Mcl1 Noxa PPI	RBBP9 inh	MCL1-BIM inh	EBV gp42 inh
O=[N+]([O-])c1ccc(/C=N/NC(=S)Nc2ccc(Cl)cc2Cl)s1	nt	79.6	87.5	i	i	i
COc1ccc(C(=O)NNC(=O)CN2CCC(n3nnc4cc(C(F)(F)F)ccc43)CC2)cc1	i	i	52	i	i	i
OC(c1ccc(F)cc1)(C1CCCCC1)C(CN1CCOCC1)c1ccccc1 (configuration not stated)	nt	nt	nt	nt	i	nt
CC(C)[C@H](NC(=O)[C@@H]1Cc2c([nH]c3ccccc23)C2c3ccccc3C(=O)N21)C(=O)N1CCC[C@@H]1C(=O)O (some centres not stated)	nt	nt	nt	nt	i	nt
COC(=O)CSc1nc(N)c(C#N)c(-c2ccc(O)cc2)c1C#N	nt	57	i	i	i	i
O=C(Nc1cccc(C(=O)O)c1)/C(=C\c1ccc2c(c1)OCO2)NC(=O)c1ccc(Br)cc1	i	i	i	i	i	i
O=S(=O)(Nc1ccc2c(c1)OCCO2)c1cccc2nsnc12	i	61.0	i	i	i	i
Cc1ccc(C(=O)OCC(=O)NNC(=O)c2ccc([N+](=O)[O-])cc2)o1	nt	nt	nt	nt	i	nt
O=c1nc(/C=C/c2cccn2-c2ccc([N+](=O)[O-])cc2)cc(C(F)(F)F)[nH]1	i	i	57	i	i	i
O=C(CSc1nnc(COc2cccc3cccnc23)o1)N1CCc2ccccc21	i	84	i	i	i	i
CC1(C)OC(=O)C(=Cc2ccc(-c3ccc(Cl)c(C(=O)O)c3)o2)C(=O)O1	i	i	i	i	i	i
Cc1cccc(N2CCN(C(=O)C3CC(=O)N(C4CCCC4)C3)CC2)c1C (configuration not stated)	nt	nt	nt	nt	i	nt
CCOC(=O)N1CCN(C(=O)c2cnn3c(C(F)(F)F)cc(-c4cccs4)nc23)CC1	i	i	i	i	i	i
COc1ccc(C(c2c(O)cc(C)oc2=O)c2c(O)cc(C)oc2=O)cc1	i	i	76.2	i	i	i
CC1(C)CC(NC(=O)COc2ccc([N+](=O)[O-])cc2)CC(C)(C)N1	68.0	i	i	i	i	i
CC(NC(=O)c1ccco1)C(=O)OC(C)C(=O)NCc1ccccc1 (configuration not stated)	i	i	i	i	i	i
O=C1c2ccccc2-c2ncnc3cccc1c23	nt	nt	nt	i	nt	nt
NC(=S)N/N=C/c1ccc(-c2ccc([N+](=O)[O-])cc2)o1	i	i	52	i	i	i
Cc1cc(NC(=O)c2ccccc2F)nc2c1c(=O)oc1ccccc12	i	i	i	i	i	i
CCN(CC)CCNC(=O)c1ccc(CS(=O)(=O)c2ccc(Br)cc2)o1	i	58	i	i	i	i
O=C(O)c1ccc(NC2=C(Cl)C(=O)c3ccccc3C2=O)cc1	nt	i	53	i	i	i
CC(=O)c1cccc(NC(=O)CNC(=O)c2sc3ccccc3c2Cl)c1	nt	nt	nt	nt	i	nt
NC(=S)n1[nH]c(-c2ccc([N+](=O)[O-])cc2)c(N=Nc2ccc(Cl)cc2)c1=O	i	97.8	73.1	i	nt	91.6
CC1CCC(C(C)C)C(OC(=O)C[n+]2cc(-c3ccc(Cl)cc3)n3c2CCC3)C1 (configuration not stated)	nt	92	i	i	i	i
O=C(O)COc1c(-c2ccccc2)oc2ccccc2c1=O	i	i	i	i	i	i
SMILES	Bim-Mcl-1	Mcl1 Bid PPI	Mcl1 Noxa PPI	RBBP9 inh	MCL1-BIM inh	EBV gp42 inh
Cc1ccc(OCC(=O)Nc2ccon2)c([N+](=O)[O-])c1	nt	nt	nt	nt	i	nt
CCn1cc(C(=O)O)c(=O)c2cc(F)c(N/N=C/c3ccccc3[N+](=O)[O-])cc21	i	62	55	i	i	i
CN(C)c1ccc(/C=C/c2ccc3c4ccccc4ccc3[n+]2-c2ccccc2)cc1	i	i	84	i	nt	i
COc1ccc(CCNC(=O)CSc2nnc(CNC(=O)c3cc(OC)c(OC)c(OC)c3)o2)cc1OC	nt	nt	nt	nt	i	nt
Nc1ccc(NC(=O)c2ccc(C(=O)Nc3ccc(N)cc3)cc2)cc1	nt	61.5	i	i	i	i
N=c1c(C(=O)NCc2ccco2)cc2c(=O)n3ccccc3nc2n1CC1CCCO1 (configuration not stated)	nt	nt	nt	i	i	nt
Cc1nnc(-c2cccc(Br)c2)c2cn(-c3ccc(Br)cc3)nc12	i	56	i	i	i	i
CN(C)S(=O)(=O)c1cccc(N=c2scc(-c3ccc4c(c3)NC(=O)CO4)n2CC2CCCO2)c1 (configuration not stated)	i	74.2	i	i	i	i
COc1cccc(OCC(=O)N(C)Cc2nc(-c3cccc(C)c3)no2)c1	nt	nt	nt	nt	i	nt
O=C(/C=C/c1ccco1)c1ccc(NC(=O)C23CC4CC(CC(C4)C2)C3)cc1	i	i	60	i	i	i
COC(C[C@@H]1O[C@H]1[C@@H](O)COCc1ccccc1)OC	nt	i	i	nt	nt	i
N#Cc1ccsc1NC(=O)CN1CCN(c2ccc(O)cc2)CC1	i	i	71.5	i	i	i
O=C(O)c1cccc(NC2=C(Cl)C(=O)c3ccccc3C2=O)c1	i	i	87	i	nt	i
Oc1ccc(Br)cc1-c1cc(-c2ccco2)[nH]n1	i	i	64	i	i	i
O=c1c(C(c2c(O)nc3n(c2=O)CCS3)c2cccc3ccccc23)c(O)nc2n1CCS2	i	i	53	i	i	i
O=C(O)c1ccc(NC(=S)NC(=O)c2ccc(-c3ccc(Br)cc3)o2)cc1	nt	nt	nt	nt	i	nt
COC(=O)[C@@]1(Cc2ccc(F)cc2)[C@H]2c3cc(C(=O)N4CCCC4)n(CCc4ccc(O)c(O)c4)c3C[C@H]2CN1C(=O)c1ccccc1	i	i	65.4	i	i	i
O=C(NCc1ccco1)c1cccn2c(=O)c3cc4ccccc4cc3nc12	i	94	i	i	nt	i
COc1cc(CCNC(=O)CCCn2c(=O)c3cccn3c3cccnc32)cc(OC)c1OC	nt	nt	nt	nt	i	nt
O=C(Nc1nccs1)C1CC=CCC1 (configuration not stated)	nt	nt	nt	nt	i	nt
COc1ccc(Nc2ncc(C(=O)N3CCN(c4ccc(F)cc4)CC3)c3ccccc23)cc1	i	99	i	i	i	i
CCOC(=O)c1c(NC(=O)c2ccccc2)sc2c(O)c(CN(CC)CC)ccc12	i	i	59	i	i	i
c1ccc(Oc2nc3ccccc3n3cccc23)cc1	i	67	i	i	i	i
C/C(O)=C/c1nc2ccccc2[nH]c1=O	i	i	i	i	i	i
CCCOc1ccc(C(=O)NC(=S)N2CCN(c3cc4c(cc3F)c(=O)c(C(=O)O)cn4CC)CC2)cc1	nt	nt	nt	nt	i	nt
CC1(c2cccc(Br)c2)NC(=O)N(CC(=O)N2CCc3ccccc32)C1=O (configuration not stated)	nt	nt	nt	nt	i	nt
Cc1nn(-c2ccccc2)c(C)c1NC(=O)COC(=O)c1cccc(OC(F)F)c1	nt	nt	nt	nt	i	nt
COc1ccc(CCNc2nc(-c3ccncc3)cs2)cc1OC	nt	i	i	i	i	i
Cc1c(Cl)cnc(NC(=O)COC(=O)c2cccc(S(=O)(=O)N3c4ccccc4CC3C)c2)c1Cl (configuration not stated)	i	i	i	i	i	i
Cc1ccc(/C=C2\SC(=S)N(Cc3ccccc3)C2=O)o1	i	i	90	i	i	i
